Consider 10 molecules from ChEMBL document CHEMBL3813669, “Synthesis and in vitro evaluation of hydrazinyl phthalazines against malaria parasite, Plasmodium falciparum” (Bioorg Med Chem Lett, 2016).

Activity calls are given as the source filed them. The calls are words filed in the database; no cut-off is given here.

In test [1] the test system is Plasmodium falciparum. Briefly: Antiplasmodial activity against Plasmodium falciparum 3D7 trophozoite stage infected in human RBCs assessed as reduction in parasitemia at 1 to 100 uM after 48 hrs by Hoechst-3342 staining based flow cytometric analysis. In kind it is functional, organism-based. The method in brief:
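3D7 parasites at trophozoite stage (~30 hpi) were exposed to 1, 20 and 100 μM compound, with DMSO-treated negative control. Parasitemia was read by flow cytometry after 48 h.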
For orientation: Flow cytometry measures light scatter and fluorescence of single cells or particles in a stream.

Test [2] deals with Plasmodium falciparum. As to the kind of experiment: Antiplasmodial activity against Plasmodium falciparum 3D7 infected in human RBCs assessed as inhibition of schizont to ring stage transition at 2 and 4 times IC50 measured after 12 hrs by flow cytometric analysis. The class given is functional, organism-based. In a few lines:
(§1)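 Synchronised 3D7 cultures received compound at ring (2-4 h), trophozoite (24-26 h) or schizont (36-38 h) stage. Dosing was 4×, 2×, 1× and 0.25× the IC50 estimated from the 3D7 dose-response. Samples were harvested about 12 h later, and stage progression and morphology were monitored by flow cytometry and microscopy.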

The nature of test [3]: Selectivity index, ratio of IC50 for MDCK cells to IC50 for Plasmodium falciparum 3D7. The method in brief:
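Ratio computed as […]. The 3D7 IC50 came from trophozoite-stage parasites (~24-26 hpi) incubated 48 h with 1.6-100 μM compound, with DMSO and chloroquine controls. The MDCK IC50 came from the MTT assay tested up to 200 μM.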

A further test relates to MDCK. Briefly: Cytotoxicity against MDCK cells assessed as cell viability measured after overnight incubation by MTT assay. The class given is cell-based. As to conditions: Canis lupus familiaris. The method in brief: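 MDCK cells were tested by MTT viability assay at compound concentrations up to 200 μM, alongside controls.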
Background: Formazan colour is commonly taken as a measure of viable cells.

The test system of test [4] is Plasmodium falciparum. As to the kind of experiment: Antiplasmodial activity against Plasmodium falciparum 3D7 infected in human RBCs assessed as inhibition of ring to trophozoite stage transition at 0.25 to 4 times IC50 measured after 12 hrs by flow cytometric analysis. The class given is functional, organism-based. The method in brief: as §1
Test [5] relates to Plasmodium falciparum. Briefly: Antiplasmodial activity against chloroquine-resistant Plasmodium falciparum K1 infected in human RBCs assessed as reduction in parasitemia after 48 hrs by Hoechst-3342 staining based flow cytometric analysis. In kind it is functional, organism-based. As to conditions: K1, 48 h. In a few lines: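 The K1 strain was screened across a 0–100 μM compound range alongside 3D7, and IC50 values were derived from parasitemia. Giemsa-stained smears from representative experiments were also examined by microscopy for parasite phenotype.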

Test [6] deals with Plasmodium falciparum. As to the kind of experiment: Antiplasmodial activity against Plasmodium falciparum 3D7 infected in human RBCs assessed as inhibition of trophozoite to schizont stage transition at 2 and 4 times IC50 measured after 12 hrs by flow cytometric analysis. In kind it is functional, organism-based. In a few lines:
as §1

Test [7] relates to Plasmodium falciparum. Briefly: Antiplasmodial activity against Plasmodium falciparum 3D7 trophozoite stage infected in human RBCs assessed as reduction in parasitemia after 48 hrs by Hoechst-3342 staining based flow cytometric analysis. In kind it is functional, organism-based. The conditions noted are these: 3D7, 48 h. In a few lines:
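Trophozoite-stage 3D7 parasites (~24–26 hpi) were exposed to 1.6 μM to 100 μM compound for 48 h, with DMSO-treated parasites as negative control and chloroquine as positive control. Parasitemia was read by flow cytometry, and IC50 was estimated from the concentration series.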

In test [8] the test system is Plasmodium falciparum. As to the kind of experiment: Antiplasmodial activity against Plasmodium falciparum 3D7 infected in human RBCs assessed as inhibition of ring to trophozoite stage transition at 4 times IC50 measured after 12 hrs by flow cytometric analysis. In kind it is functional, organism-based. The method in brief: as §1
In test [9] the test system is Plasmodium falciparum. Briefly: Antiplasmodial activity against Plasmodium falciparum 3D7 infected in human RBCs assessed as inhibition of trophozoite to schizont stage transition at 0.25 to 4 times IC50 measured after 12 hrs by flow cytometric analysis. In kind it is functional, organism-based. The method in brief:
as §1

Test [10] concerns Plasmodium falciparum. As to the kind of experiment: Antiplasmodial activity against Plasmodium falciparum 3D7 infected in human RBCs assessed as inhibition of merozoite maturation at schizont stage at IC50 by Giemsa-staining based microscopic analysis. In kind it is functional, organism-based.
The subject of test [11] is Plasmodium falciparum. As to the kind of experiment: Antiplasmodial activity against Plasmodium falciparum 3D7 infected in human RBCs assessed as inhibition of schizont to ring stage transition at 1 to 4 times IC50 measured after 12 hrs by flow cytometric analysis. In kind it is functional, organism-based. The method in brief: as §1
Test [12] deals with Plasmodium falciparum. Briefly: Antiplasmodial activity against Plasmodium falciparum 3D7 infected in human RBCs assessed as inhibition of schizont to ring stage transition at 4 times IC50 measured after 12 hrs by flow cytometric analysis. In kind it is functional, organism-based. In a few lines:
as §1

Consider `C(=N\Nc1nncc2ccccc12)/C1CC1`, for which, in the test with Plasmodium falciparum [1], the inhibition entry was “Active”.
In the case of `C(=N\Nc1nncc2ccccc12)/c1c(-c2ccccc2)[nH]c2ccccc12`, the inhibition result in the test with Plasmodium falciparum [2] and with Plasmodium falciparum [6] was “Active” throughout. In addition, the “Ratio IC50” value in test [3] is on record as 57.31. Besides, the results for the half-inhibitory concentration (IC50) in the test with MDCK, in the test on Plasmodium falciparum [5] and in the test on Plasmodium falciparum [7] were greater than 200 µM, 2.43 µM and 3.49 µM, respectively. Also, in the test on Plasmodium falciparum [4], the inhibition entry is “inactive”.
As to `Cc1[nH]c2ccccc2c1/C=N/Nc1nncc2ccccc12`, the inhibition entry in the test with Plasmodium falciparum [2], in the test with Plasmodium falciparum [8] and with Plasmodium falciparum [6] was “Active” throughout. In addition, in test [3], the “Ratio IC50” value is given as 16.42. The IC50 in the test on MDCK was greater than 200 µM; in the test on Plasmodium falciparum [5], 5.98 µM; with Plasmodium falciparum [7], 12.2 µM.
Regarding `C(=N\Nc1nncc2ccccc12)/c1ccc2c(c1)CCO2`, the inhibition entry in the test with Plasmodium falciparum [1] is “Active”.
Regarding `Oc1ccc(Cl)cc1/C=N\Nc1nncc2ccccc12`, the inhibition entry in the test on Plasmodium falciparum [2] and in the test with Plasmodium falciparum [10] was “Active” throughout. Besides, in test [3], the “Ratio IC50” value came out at 60.75. The inhibition result in the test on Plasmodium falciparum [9] and in the test with Plasmodium falciparum [4] was “inactive” throughout. Further, the IC50 is greater than 100 µM with MDCK, 1.69 µM in the test on Plasmodium falciparum [5] and 1.65 µM in the test on Plasmodium falciparum [7].
As for `O=c1cc(/C=N/Nc2nncc3ccccc23)oc2ccccc12`, the inhibition result with Plasmodium falciparum [1] is “Active”.
As for `Cc1cc(/C=N/Nc2nncc3ccccc23)c([N+](=O)[O-])cc1C`, the inhibition result with Plasmodium falciparum [1] was “Active”.
Take `Cn1ccnc1/C=N/Nc1nncc2ccccc12`: the “Ratio IC50” value in [3] is on record as 57.22. The inhibition entry with Plasmodium falciparum [9] and with Plasmodium falciparum [4] was “inactive” throughout. In addition, the IC50 in the test with MDCK is greater than 200 µM; with Plasmodium falciparum [5], 2.23 µM; in the test with Plasmodium falciparum [7], 3.5 µM. The inhibition entry with Plasmodium falciparum [11] and with Plasmodium falciparum [10] was “Active” in each case.
As to `C(=N\Nc1nncc2ccccc12)/c1c[nH]c2ccccc12`, the “Ratio IC50” value in [3] is 14.56. For the same molecule, the inhibition result with Plasmodium falciparum [12] is “Active”. The inhibition result in the test on Plasmodium falciparum [9] and with Plasmodium falciparum [4] was “inactive” in each case. Further, the IC50 with MDCK is greater than 200 µM; in the test on Plasmodium falciparum [5], 6.66 µM; with Plasmodium falciparum [7] it was 13.7 µM.
As for `CS(=O)(=O)c1ccc(/C=N/Nc2nncc3ccccc23)cc1`, the inhibition entry with Plasmodium falciparum [1] was “Active”.

One may read the IC50 as the concentration that gives 50% inhibition.
